Here are results for seven molecules from ChEMBL document CHEMBL3044956, “Nematicidal and antifungal activities of annonaceous acetogenins from Annona squamosa against various plant pathogens” (J Agric Food Chem, 2011).

Common to all, as to type: functional
Experiment [1] relates to Blumeria hordei. Description: In vivo antifungal activity against Blumeria graminis f. sp. hordei infected barley seedlings assessed as control of barley powdery mildew disease development at 100 ug/ml treated 1 day before spore inoculation measured 3-7 days after inoculation. A digest of the protocol: (§1)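 Potted seedlings sprayed to runoff with material dissolved in MeOH and diluted in 0.025% Tween 20 (5% MeOH); controls got the Tween/MeOH solution alone. Inoculated with spores or mycelial suspension 1 day later. Infected leaf or sheath area rated 3–7 days after inoculation; % control = 100(A−B)/A. Randomized complete block design, three replicates, run in duplicate; Tukey HSD.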

The subject of experiment [2] is Blumeria hordei. Description: In vivo antifungal activity against Blumeria graminis f. sp. hordei infected barley seedlings assessed as control of barley powdery mildew disease development at 1 ug/ml treated 1 day before spore inoculation measured 3-7 days after inoculation. A digest of the protocol:
as §1

The subject of experiment [3] is Bursaphelenchus xylophilus. Description: Nematicidal activity against second juvenile stage (J2) of Bursaphelenchus xylophilus assessed as mortality after 2 days by microtiter plate assay method (Beneficial crop Pine). The note with it: 48 h. A digest of the protocol: (§2)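 Pine wood nematodes reared on B. cinerea mycelia on PDA for 7 days at 28 °C. J2s collected in 0.01% Triton X-100 water and tested in microtiter plates. Compounds in DMSO or MeOH, solvent ≤1%; solvent-only controls. Concentrations 0.004–1 μg/mL. Mortality Abbott-corrected; LC50 by probit. Two runs, three replicates each.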

Experiment [4] relates to Bursaphelenchus xylophilus. Description: Nematicidal activity against second juvenile stage (J2) of Bursaphelenchus xylophilus assessed as mortality at >0.33 ug/ml after 2 days by microtiter plate assay method (Beneficial crop Pine). A digest of the protocol:
as §2

Experiment [5] deals with Botrytis cinerea. Description: In vivo antifungal activity against Botryotinia fuckeliana infected in tomato seedlings assessed as control of tomato gray mold disease development at 50 ug/ml treated 1 day before spore inoculation measured 3-7 days after inoculation. A digest of the protocol:
as §1

The test system of experiment [6] is Botrytis cinerea. Description: In vivo antifungal activity against Botryotinia fuckeliana infected in tomato seedlings assessed as control of tomato gray mold disease development at 5 ug/ml treated 1 day before spore inoculation measured 3-7 days after inoculation. A digest of the protocol: as §1
Experiment [7] concerns Rhizoctonia solani. Description: In vivo antifungal activity against Rhizoctonia solani infected rice seedlings assessed as control of rice sheath blight disease development at 5 ug/ml treated 1 day before spore inoculation measured 3-7 days after inoculation. In short, it runs like this:
as §1

The test system of experiment [8] is Rhizoctonia solani. Description: In vivo antifungal activity against Rhizoctonia solani infected rice seedlings assessed as control of rice sheath blight disease development at 50 ug/ml treated 1 day before spore inoculation measured 3-7 days after inoculation. A digest of the protocol: as §1
For experiment [9], the system named is Meloidogyne incognita. Description: Nematicidal activity against second juvenile stage (J2) of Meloidogyne incognita (root-knot nematode) assessed as mortality incubated in the dark at 28 degC after 2 days by light microscopy (benficial crop Tomato). The settings on record: 48 h. A digest of the protocol: (§3)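 M. incognita eggs taken from infected tomato roots with hypochlorite and J2s hatched in Baermann funnels at 28 °C. J2s from the first 3 days kept in 0.01% Tween 20 water and used within 24 h. About 100 J2s per well; stock added 1:100 in DMSO or MeOH (≤1%). Plates kept shaking in the dark at 28 °C, scored by microscope at 1, 2 and 3 days. Mortality Abbott-corrected. Two runs, three replicates each.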

The subject of experiment [10] is Meloidogyne incognita. Description: Nematicidal activity against second juvenile stage (J2) of Meloidogyne incognita (root-knot nematode) assessed as mortality incubated in the dark at 28 degC after 3 days by light microscopy (benficial crop Tomato). The note with it: 72 h. A digest of the protocol: as §3
Experiment [11] deals with Meloidogyne incognita. Description: Nematicidal activity against second juvenile stage (J2) of Meloidogyne incognita (root-knot nematode) assessed as mortality incubated in the dark at 28 degC after 1 day by light microscopy (benficial crop Tomato). The note with it: 24 h. In short, it runs like this:
as §3

In brackets after ≈: the same amount, converted by molar mass.

Regarding `CCCCNC(=O)n1c(NC(=O)OC)nc2ccccc21` [BENOMYL], the Activity in the experiment on Blumeria hordei [1] is listed as 100%; in the experiment on Blumeria hordei [2], 75%.
By LC50 is commonly meant the concentration that kills 50% of the test population. For `CCCCCCCCCCCC[C@@H](O)[C@H]1CC[C@H]([C@H](O)CCCCCCCCCCCCC2=C[C@H](C)OC2=O)O1` (relative stereo) [REL-SOLAMIN], the LC50 in experiment [3] was above 1 µg/mL.
A word on the mortality: it is the share of the test organisms that died. In the case of `CCCCCCCCCC[C@H](O)[C@H]1CC[C@H]([C@H]2CC[C@H]([C@H](O)CCCCCCCCCCC3=C[C@H](C)OC3=O)O2)O1` (relative stereo) [REL-SQUAMOCIN-J], in experiment [3], the LC50 was 0.025 µg/mL. Besides, the mortality in experiment [4] is given as 100%.
Consider `CCCCCCCCCC[C@@H](O)[C@H]1CC[C@H]([C@H](O)CCCCCCCCCCCCCCC2=C[C@H](C)OC2=O)O1` (relative stereo) [REL-ANNOTEMOYIN-1], for which, in experiment [3], the LC50 was determined as 0.947 µg/mL.
Turning to `N#Cc1c[nH]cc1-c1cccc2c1OC(F)(F)O2` [FLUDIOXONIL], the values for the Activity with Botrytis cinerea [5] and in the experiment on Botrytis cinerea [6] were 100% and 83%, respectively.
Regarding `OCC1=C[C@H](N[C@H]2C[C@H](CO)[C@@H](O[C@@H]3O[C@H](CO)[C@@H](O)[C@H](O)[C@H]3O)[C@H](O)[C@H]2O)[C@H](O)[C@@H](O)[C@@H]1O` [VALIDAMYCIN], the Activity was determined as 70% with Rhizoctonia solani [7] and 100% with Rhizoctonia solani [8].
On to `O=C/C=C/c1ccccc1` [CINNAMALDEHYDE], for which the values for the LC50 in the experiment on Meloidogyne incognita [9], with Meloidogyne incognita [10] and with Meloidogyne incognita [11] were 13.9 µg/mL (≈ 105 µM), 12.2 µg/mL (≈ 92.6 µM) and 15.1 µg/mL (≈ 115 µM), respectively.
